Source: ChEMBL document CHEMBL3244382, “Structural requirements for antileukemic activity among the naturally occurring and semisynthetic maytansinoids” (J Med Chem, 1978)
In brackets after ≈: the same amount, converted by molar mass. Activity calls are given as the source filed them.

Tests used:
Tubulin (Homo sapiens) = Tubulin (Homo sapiens) (UniProt P68371+Q9H4B7+P0DPH7+P68366+Q13509+Q71U36+P04350+Q3ZCM7+P07437+P68363+Q9BQE3+Q6PEY2+Q13885+Q9BVA1+Q9BUF5); test: Inhibition of brain tubulin polymerization (unknown origin) at 37 degC by spectrophotometry
Mus musculus [1] = test: Toxicity in PS mouse allografted with mouse P388 cells assessed as change in body weight at 6.2 ug/kg relative to control; format: organism-based; details: in vivo, 0.0062 mg/kg
In short: (§1)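 P388 (PS) leukemia in mice, 6 mice per dose group. Weight change is the difference in grams between treated and control animals. Survivors are recorded on toxicity day, normally 4 days after the first injection.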

Mus musculus [2] = test: Toxicity in PS mouse allografted with mouse P388 cells assessed as survival at 1.6 ug/kg after 4 days; format: organism-based; details: in vivo, 0.0016 mg/kg, 96 h
In short: (§2)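 PS (P388) leukemic mice, six started per dose group. Toxicity scored as survivors on the toxicity day over the number of mice started. The toxicity day is normally 4 days after the first injection.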

Mus musculus [3] = test: Toxicity in PS mouse allografted with mouse P388 cells assessed as survival at 400 ug/kg after 4 days; format: organism-based; details: in vivo, 0.4 mg/kg, 96 h; in short: as §2
Mus musculus [4] = test: Toxicity in PS mouse allografted with mouse P388 cells assessed as survival at 100 ug/kg after 4 days; format: organism-based; details: in vivo, 0.1 mg/kg, 96 h; in short: as §2
Mus musculus [5] = test: Toxicity in PS mouse allografted with mouse P388 cells assessed as change in body weight at 100 ug/kg relative to control; format: organism-based; details: in vivo, 0.1 mg/kg; in short: as §1
P388 [6] = test: Antitumor activity against mouse P388 cells allografted in PS mouse assessed as median survival time at 400 ug/kg relative to control; format: functional
In short: (§3)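 P388 leukemia (PS) in mice, six mice started per dose group. Read-out is T/C: median survival time of the treated group divided by that of the untreated control group, expressed as a percent. The NIH protocol counts a compound as active when T/C > 125%.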

Mus musculus [7] = test: Toxicity in PS mouse allografted with mouse P388 cells assessed as change in body weight at 50 ug/kg relative to control; format: organism-based; details: in vivo, 0.05 mg/kg; in short: as §1
Mus musculus [8] = test: Toxicity in PS mouse allografted with mouse P388 cells assessed as survival at 50 ug/kg after 4 days; format: organism-based; details: in vivo, 0.05 mg/kg, 96 h; in short: as §2
Mus musculus [9] = test: Toxicity in PS mouse allografted with mouse P388 cells assessed as survival at 12.5 ug/kg after 4 days; format: organism-based; details: in vivo, 0.0125 mg/kg, 96 h; in short: as §2
Mus musculus [10] = test: Toxicity in PS mouse allografted with mouse P388 cells assessed as change in body weight at 25 ug/kg relative to control; format: organism-based; details: in vivo, 0.025 mg/kg; in short: as §1
P388 [11] = test: Antitumor activity against mouse P388 cells allografted in PS mouse assessed as median survival time at 100 ug/kg relative to control; format: functional; in short: as §3
Mus musculus [12] = test: Toxicity in PS mouse allografted with mouse P388 cells assessed as survival at 6.2 ug/kg after 4 days; format: organism-based; details: in vivo, 0.0062 mg/kg, 96 h; in short: as §2
Mus musculus [13] = test: Toxicity in PS mouse allografted with mouse P388 cells assessed as survival at 200 ug/kg after 4 days; format: organism-based; details: in vivo, 0.2 mg/kg, 96 h; in short: as §2
Mus musculus [14] = test: Toxicity in PS mouse allografted with mouse P388 cells assessed as change in body weight at 400 ug/kg relative to control; format: organism-based; details: in vivo, 0.4 mg/kg; in short: as §1
Mus musculus [15] = test: Toxicity in PS mouse allografted with mouse P388 cells assessed as change in body weight at 1.6 ug/kg relative to control; format: organism-based; details: in vivo, 0.0016 mg/kg; in short: as §1
Mus musculus [16] = test: Toxicity in PS mouse allografted with mouse P388 cells assessed as survival at 3.1 ug/kg after 4 days; format: organism-based; details: in vivo, 0.0031 mg/kg, 96 h; in short: as §2
Mus musculus [17] = test: Toxicity in PS mouse allografted with mouse P388 cells assessed as change in body weight at 3.1 ug/kg relative to control; format: organism-based; details: in vivo, 0.0031 mg/kg; in short: as §1
P388 [18] = test: Antitumor activity against mouse P388 cells allografted in PS mouse assessed as median survival time at 200 ug/kg relative to control; format: functional; in short: as §3
P388 [19] = test: Antitumor activity against mouse P388 cells allografted in PS mouse assessed as median survival time at 6.2 ug/kg relative to control; format: functional; in short: as §3
P388 [20] = test: Antitumor activity against mouse P388 cells allografted in PS mouse assessed as median survival time at 50 ug/kg relative to control; format: functional; in short: as §3
P388 [21] = test: Antitumor activity against mouse P388 cells allografted in PS mouse assessed as median survival time at 1.6 ug/kg relative to control; format: functional; in short: as §3
P388 [22] = test: Antitumor activity against mouse P388 cells allografted in PS mouse assessed as median survival time at 3.1 ug/kg relative to control; format: functional; in short: as §3
P388 [23] = test: Antitumor activity against mouse P388 cells allografted in PS mouse assessed as median survival time at 25 ug/kg relative to control; format: functional; in short: as §3
Mus musculus [24] = test: Toxicity in PS mouse allografted with mouse P388 cells assessed as change in body weight at 12.5 ug/kg relative to control; format: organism-based; details: in vivo, 0.0125 mg/kg; in short: as §1
Paracentrotus lividus = test: Antimitotic activity against sea urchin eggs assessed as drug level causing inhibition of mitosis; format: functional; details: Egg
Mus musculus [25] = test: Toxicity in PS mouse allografted with mouse P388 cells assessed as change in body weight at 200 ug/kg relative to control; format: organism-based; details: in vivo, 0.2 mg/kg; in short: as §1
Mus musculus [26] = test: Toxicity in PS mouse allografted with mouse P388 cells assessed as survival at 25 ug/kg after 4 days; format: organism-based; details: in vivo, 0.025 mg/kg, 96 h; in short: as §2
P388 [27] = test: Antitumor activity against mouse P388 cells allografted in PS mouse assessed as median survival time at 12.5 ug/kg relative to control; format: functional; in short: as §3
KB = test: Cytotoxicity against human KB cells; format: functional; details: read-out: ED50 (the source's name)

SMILES: CCO[C@]12C[C@H](OC(=O)N1)[C@@H](C)[C@@H]1O[C@@]1(C)[C@@H](OC(=O)[C@H](C)N(C)C(C)=O)CC(=O)N(C)c1cc(cc(OC)c1Cl)C/C(C)=C/C=C/[C@H]2OC
- inhibition (Tubulin (Homo sapiens)): Active
- Activity (Mus musculus [1]): -1.3 g
- Activity (Mus musculus [2]): Non-toxic
- Activity (Mus musculus [3]): Non-toxic
- Activity (Mus musculus [4]): Non-toxic
- Activity (Mus musculus [5]): -2 g
- T/C (P388 [6]): 100%
- Activity (Mus musculus [7]): -0.8 g
- Activity (Mus musculus [8]): Non-toxic
- Activity (Mus musculus [9]): Non-toxic
- Activity (Mus musculus [10]): -0.3 g
- T/C (P388 [11]): 105%
- Activity (Mus musculus [12]): Non-toxic
- Activity (Mus musculus [13]): Non-toxic
- Activity (Mus musculus [14]): -0.6 g
- Activity (Mus musculus [15]): -0.1 g
- Activity (Mus musculus [16]): Non-toxic
- Activity (Mus musculus [17]): -0.7 g
- T/C (P388 [18]): 98%
- T/C (P388 [19]): 99%
- T/C (P388 [20]): 98%
- T/C (P388 [21]): 99%
- T/C (P388 [22]): 99%
- T/C (P388 [23]): 116%
- Activity (Mus musculus [24]): -0.3 g
- Activity (Paracentrotus lividus): 1 ×10⁻⁷ mol/L
- Activity (Mus musculus [25]): 0.3 g
- Activity (Mus musculus [26]): Non-toxic
- T/C (P388 [27]): 101%
- EC50 (KB): 11 ng/mL (≈ 15.3 nM)

SMILES: COc1cc2cc(c1Cl)N(C)C(=O)C[C@H](OC(=O)[C@H](C)N(C)C(=O)C(C)C)[C@]1(C)O[C@H]1[C@H](C)[C@@H]1C[C@@](OC)(NC(=O)O1)[C@H](OC)/C=C/C=C(\C)C2
- inhibition (Tubulin (Homo sapiens)): Active
- Activity (Mus musculus [1]): -0.6 g
- Activity (Mus musculus [2]): Non-toxic
- Activity (Mus musculus [3]): Non-toxic
- Activity (Mus musculus [4]): Non-toxic
- Activity (Mus musculus [5]): -1 g
- T/C (P388 [6]): 136%
- Activity (Mus musculus [7]): -2 g
- Activity (Mus musculus [8]): Non-toxic
- Activity (Mus musculus [9]): Non-toxic
- Activity (Mus musculus [10]): -0.5 g
- T/C (P388 [11]): 99%
- Activity (Mus musculus [12]): Non-toxic
- Activity (Mus musculus [13]): Non-toxic
- Activity (Mus musculus [14]): -3 g
- Activity (Mus musculus [15]): -1.8 g
- Activity (Mus musculus [16]): Non-toxic
- Activity (Mus musculus [17]): -1.1 g
- T/C (P388 [18]): 100%
- T/C (P388 [19]): 100%
- T/C (P388 [20]): 99%
- T/C (P388 [21]): 101%
- T/C (P388 [22]): 99%
- T/C (P388 [23]): 96%
- Activity (Mus musculus [24]): -2.1 g
- Activity (Paracentrotus lividus): 1 ×10⁻⁸ mol/L
- Activity (Mus musculus [25]): -0.9 g
- Activity (Mus musculus [26]): Non-toxic
- T/C (P388 [27]): 99%
- EC50 (KB): 0.16 ng/mL (≈ 0.218 nM)

SMILES: CCCS[C@]12C[C@H](OC(=O)N1)[C@@H](C)[C@@H]1O[C@@]1(C)[C@@H](OC(=O)[C@H](C)N(C)C(=O)C(C)C)CC(=O)N(C)c1cc(cc(OC)c1Cl)C/C(C)=C/C=C/[C@H]2OC
- inhibition (Tubulin (Homo sapiens)): Active
- Activity (Mus musculus [1]): -0.1 g
- Activity (Mus musculus [2]): Non-toxic
- Activity (Mus musculus [3]): Non-toxic
- Activity (Mus musculus [4]): Non-toxic
- Activity (Mus musculus [5]): -1.6 g
- T/C (P388 [6]): 151%
- Activity (Mus musculus [7]): 0.4 g
- Activity (Mus musculus [8]): Non-toxic
- Activity (Mus musculus [9]): Non-toxic
- Activity (Mus musculus [10]): 0.7 g
- T/C (P388 [11]): 127%
- Activity (Mus musculus [12]): Non-toxic
- Activity (Mus musculus [13]): Non-toxic
- Activity (Mus musculus [14]): 0.6 g
- Activity (Mus musculus [15]): 0.8 g
- Activity (Mus musculus [16]): Non-toxic
- Activity (Mus musculus [17]): 0.6 g
- T/C (P388 [18]): 151%
- T/C (P388 [19]): <80%
- T/C (P388 [20]): 118%
- T/C (P388 [21]): 100%
- T/C (P388 [22]): 97%
- T/C (P388 [23]): 101%
- Activity (Mus musculus [24]): 0.6 g
- Activity (Paracentrotus lividus): 1 ×10⁻⁸ mol/L
- Activity (Mus musculus [25]): -2.4 g
- Activity (Mus musculus [26]): Non-toxic
- T/C (P388 [27]): 95%
- EC50 (KB): 0.31 ng/mL (≈ 0.398 nM)
